# IDH1 mut inh – blocks human IDH1 R132H reductase activity. O75874. diaphorase/resazurin fluorescence, 60 min. inhibition, % at 10 µM. actives 0.18% (n = 70,000). AID 624101; in the data active = inhibition above about 34%; inconclusive = no clear call, values can overlap the other calls; inactive = below about 11%;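 also: 0% = DMSO and 100% = no enzyme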
# KDM4C inh – KDM4C (human) demethylase inhibition. Q9H3R0. GST-KDM4C 2-372, H3K9me3 peptide, LANCE TR-FRET. inhibition, % at 12.5 µM. actives 0.15% (n = 96,000). AID 720574;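 active = mean replicate inhibition above about 25%, with at least 55% of replicates also reaching it, limit read from the data, passing the limit was not always enough; inconclusive = only one of those two conditions met; inactive = neither condition met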
# Target sequence (Q9H3R0 2-372 limits assumed): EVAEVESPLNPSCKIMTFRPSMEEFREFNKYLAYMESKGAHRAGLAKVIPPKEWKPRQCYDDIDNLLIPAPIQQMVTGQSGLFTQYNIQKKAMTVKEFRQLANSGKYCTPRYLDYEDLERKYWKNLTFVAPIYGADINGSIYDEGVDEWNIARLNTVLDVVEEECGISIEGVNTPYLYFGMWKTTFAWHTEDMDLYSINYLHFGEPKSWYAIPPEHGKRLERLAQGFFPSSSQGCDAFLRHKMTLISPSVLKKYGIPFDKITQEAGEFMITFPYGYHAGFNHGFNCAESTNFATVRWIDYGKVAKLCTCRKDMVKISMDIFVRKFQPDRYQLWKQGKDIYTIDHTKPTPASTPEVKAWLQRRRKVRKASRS
#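 material = GST-tagged GASC-1 (JMJD2C) catalytic fragment, aa 2-372 | amount = enzyme final amount 10 nM | medium = HEPES buffer, pH 7.5, plus ascorbate | also added = H3K9me3 peptide substrate, Fe(II), 2-oxoglutarate | dosing = single dose | times = 30 min demethylation and 1 h detection at room temperature | detection = LANCE TR-FRET | read-out basis = Fall in 671/618 emission ratio as inhibition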
# Tcruzi prolif – inhibitors of T. cruzi proliferation; AID 624255; T. cruzi beta-gal in NIH3T3, GalScreen luminescence, 90 h; inhibition, % at 8.34 µM; actives 5.9% (n = 77,000);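 active = mean inhibition above about 93%, with at least 55% of replicates each passing it, limit read from the data, passing the limit was not always enough; inconclusive = only one of those two conditions holds; inactive = neither condition holds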
# The depositor's hits bear a star; ? = inconclusive; / = no result shown. The sample as a whole holds a higher share of hits than the screen did.
SMILES,IDH1 mut inh,KDM4C inh,Tcruzi prolif
C[C@@H]1CN([C@@H](C)CO)C(=O)c2cccc(N(C)C)c2O[C@H]1CN(C)Cc1ccc(C(=O)Nc2ccccc2N)cc1,0,5,90
COc1cccc(C#Cc2ccc3c(c2)[C@H]2[C@H](CCN2C(=O)c2ccccc2F)[C@H](CO)N3)c1,/,0,60
COc1ccc(C#Cc2ccc3c(c2)O[C@@H](CN(C)S(=O)(=O)c2ccccc2F)[C@@H](C)CN([C@@H](C)CO)S3(=O)=O)cc1,-4,-9,/
C[C@@H]1CCCCO[C@H](CN(C)Cc2ccc(Cl)c(Cl)c2)[C@H](C)CN([C@@H](C)CO)C(=O)c2cc(NC(=O)Nc3ccccc3)ccc2O1,1,-3,76
O=C(C[C@@H]1CC[C@@H](NC(=O)c2ccc3c(c2)OCO3)[C@H](CO)O1)NCc1ccc(Oc2ccccc2)cc1,0,-4,-45
O=C(C[C@@H]1C[C@H]2c3cc(NC(=O)NC4CCCC4)ccc3O[C@H]2[C@@H](CO)O1)NCc1ccc(-c2ccccc2)cc1,0,1,85
COc1ccc(C#Cc2cnc3c(c2)C(=O)N([C@H](C)CO)C[C@H](C)[C@H](CN(C)C)O3)cc1OC,-1,29*,86
CC(C)CC#Cc1ccc2c(c1)O[C@@H](CN(C)C(=O)c1cccnc1)[C@@H](C)CN([C@@H](C)CO)S2(=O)=O,39*,47*,58
O=C(NCC(F)(F)F)[C@@H]1[C@@H](CO)[C@@H]2Cn3c(ccc(-c4cccnc4)c3=O)[C@@H]2N1Cc1ccncc1,/,38*,6
C[C@@H]1CCCCO[C@H](CN(C)Cc2ccc(C(=O)O)cc2)[C@@H](C)CN([C@@H](C)CO)C(=O)c2cc(NC(=O)Cc3ccccc3)ccc2O1,-2,1,-29
C[C@@H]1CN([C@H](C)CO)C(=O)Cc2cc(NC(=O)CCCCCC(=O)Nc3ccccc3N)ccc2O[C@H]1CN(C)Cc1ccncc1,/,-1,72
C[C@@H]1CN([C@H](C)CO)C(=O)c2cc(NC(=O)NC3CCCCC3)ccc2O[C@@H](C)CCCCO[C@H]1CN(C)S(=O)(=O)c1ccc(F)cc1,4,-1,71
CC(C)CC#Cc1ccc2c(c1)O[C@H](CN(C)CC1CCOCC1)[C@@H](C)CN([C@@H](C)CO)S2(=O)=O,0,-2,106
C[C@@H]1CN([C@@H](C)CO)C(=O)c2c(c3ccccc3n2C)-c2ccccc2CO[C@@H]1CN(C)Cc1ccncc1,47*,0,-10
C[C@@H]1CN([C@H](C)CO)S(=O)(=O)c2ccc(C3=CCCCC3)cc2O[C@@H]1CN(C)Cc1cccnc1,/,-2,/
COCCNC(=O)C[C@H]1C[C@H]2c3cc(NC(=O)c4ccc5c(c4)OCO5)ccc3O[C@H]2[C@@H](CO)O1,16,54*,/
COc1ccc2c3c(n(C)c2c1)[C@H](CO)N(Cc1ccncc1)CC31CCN(C(=O)Nc2cccc(F)c2)CC1,/,4,/
CC=Cc1ccc2n(c1=O)C[C@@H]1[C@@H](CO)[C@H](C(=O)NCC3CC3)N(CCC)[C@H]21 (mixture of isomers),/,3,/
COCc1cn(CC[C@H]2CC[C@H](NC(=O)Nc3ccc(OC)cc3)[C@H](CO)O2)nn1,89*,89*,13
O=C(CN1CCOCC1)N[C@@H]1CC[C@H](CCNC(=O)Nc2cc(F)ccc2F)O[C@H]1CO,12,31*,-19
C[C@H](CO)N1C[C@H](C)[C@@H](CN(C)Cc2ccncc2)Oc2cc(C#C[C@@H](C)O)ccc2S1(=O)=O,/,4,75
COCC#Cc1ccc2c(c1)O[C@@H](CN(C)S(=O)(=O)c1ccc(F)cc1)[C@@H](C)CN([C@@H](C)CO)S2(=O)=O,-4,-3,84
N#C[C@H]1[C@@H](c2ccc(-c3ccccc3F)cc2)[C@@H](CO)N1C(=O)C1CCOCC1,/,-1,-15
O=C(N[C@H]1CC[C@H](CCNS(=O)(=O)Cc2ccccc2)O[C@H]1CO)c1ccc2c(c1)OCO2,5,35*,16
C[C@H](CO)N1C[C@H](C)[C@@H](CN(C)C(=O)C2CCOCC2)Oc2ncc(-c3cccnc3)cc2C1=O,/,0,-66
SMILES,IDH1 mut inh,KDM4C inh,Tcruzi prolif
O=C(C[C@H]1CC[C@H]2[C@@H](COC[C@H](O)CN2Cc2cccc(F)c2)O1)NCc1ccncc1,/,1,35
C[C@H]1CN([C@@H](C)CO)C(=O)c2cc(C#CCc3ccccc3)cnc2O[C@@H]1CN(C)Cc1ccc(C(=O)O)cc1,35*,4,/
CN1C(=O)c2cc(NS(=O)(=O)c3cccc(F)c3)ccc2OC[C@@H]2O[C@@H](CC(=O)NCCN3CCCCC3)CC[C@@H]21,/,-1,0
CCCn1c(SCc2nc(-c3cccs3)no2)nnc1-c1ccncc1,0,/,/
COc1ccc(S(=O)(=O)Nc2ccc3c(c2)C(=O)N([C@@H](C)CO)C[C@@H](C)[C@H](CN(C)CC2CCCCC2)OCCCC[C@H](C)O3)cc1,/,0,90
Cc1ccc(S(=O)(=O)Nc2ccc3c(c2)C(=O)N([C@@H](C)CO)C[C@H](C)[C@H](CN(C)C(=O)CCCN(C)C)OCCCC[C@@H](C)O3)cc1,/,3,54
COc1ccc(-c2ccc3c(c2)O[C@H](CN(C)C(=O)c2ccccc2F)[C@H](C)CN([C@H](C)CO)S3(=O)=O)cc1,?,45*,46
COc1ccc(C#Cc2cnc3c(c2)C(=O)N([C@@H](C)CO)C[C@H](C)[C@H](CN(C)C)O3)cc1,0,28*,69
C[C@H]1CCCCO[C@@H](CN(C)Cc2ccncc2)[C@@H](C)CN([C@@H](C)CO)C(=O)c2cc(NC(=O)Nc3cccc4ccccc34)ccc2O1,-5,1,99*
CCNC(=O)C[C@H]1C=C[C@H](NC(=O)C2CCOCC2)[C@H](CO)O1,1,-2,-9
Cc1cccc(CN(C)C[C@@H]2OCc3cn(nn3)CCCC(=O)N([C@@H](C)CO)C[C@@H]2C)c1,2,0,13
Cc1cc(-c2ccc(N=Nc3cc(S(=O)(=O)O)c4ccccc4c3N)c(C)c2)ccc1N=Nc1cc(S(=O)(=O)O)c2ccccc2c1N,43*,/,/
N#C[C@@H]1[C@@H](c2ccc(C#Cc3ccccc3F)cc2)[C@H](CO)N1C(=O)C1CCC1,/,1,92
Cc1noc(C)c1NC(=O)N(C)C[C@@H]1Oc2cc(C#CCN(C)C)ccc2S(=O)(=O)N([C@H](C)CO)C[C@H]1C,44*,52*,31
CCCNC(=O)[C@@H]1[C@@H](CO)[C@@H]2Cn3c(ccc(-c4cccnc4)c3=O)[C@@H]2N1CCC,/,5,17
O=S(=O)(N[C@@H]1CC[C@@H](CCNS(=O)(=O)c2ccccc2Cl)O[C@H]1CO)c1ccccc1,0,0,-66
O=C(Cc1ccccn1)N[C@@H]1C=C[C@@H](CC(=O)N2CCCCC2)O[C@@H]1CO,0,/,-72
N#C[C@H]1[C@H](c2ccc(C#Cc3ccccc3F)cc2)[C@H](CO)N1C(=O)C1CCC1,/,-2,55
O=C(NCCc1ccccc1)[C@@H]1[C@@H](CO)[C@@H]2Cn3c(cccc3=O)[C@H]1N2C(=O)C1CC1,/,-1,21
